Test results as given in ChEMBL document CHEMBL3407418, “Fragment-based drug discovery of 2-thiazolidinones as BRD4 inhibitors: 2. Structure-based optimization” (J Med Chem, 2015).

What was measured:
[1] = target: Bromodomain-containing protein 4 (Homo sapiens, UniProt O60885); test: Inhibition of BRD4(1) (unknown origin) incubated for 4 hrs by (+)-JQ1 fluorescent ligand based fluorescence anisotrophy
HT-29 = test: Growth inhibition of human HT-29 cells after 72 hrs by SRB assay; format: functional, cell-based; conditions: HT-29, 72 h
Method in brief: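 HT-29 cells are grown in McCoy's 5A with 10% FBS at 37 °C, 5% CO2. DMSO stocks (0.01 mol/L) are diluted in normal saline just before use. Cells are treated in triplicate with gradient concentrations for 72 h at 37 °C.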

[2] = Growth inhibition of human MM1S cells after 72 hrs by CellTiter-Glo luminescent cell viability assay; conditions: MM1.S
MV4-11 = test: Growth inhibition of human MV4-11 cells after 72 hrs by CellTiter-Glo luminescent cell viability assay; conditions: MV4-11, 72 h
[3] = target: T1, ATPase family AAA domain-containing protein 2 (Homo sapiens) (UniProt Q6PL18); test: Binding affinity to ATAD2 (unknown origin) assessed as increase in protein melting temperature at 50 umol by real-time PCR system based thermal shift assay
T1 sequence (whole entry): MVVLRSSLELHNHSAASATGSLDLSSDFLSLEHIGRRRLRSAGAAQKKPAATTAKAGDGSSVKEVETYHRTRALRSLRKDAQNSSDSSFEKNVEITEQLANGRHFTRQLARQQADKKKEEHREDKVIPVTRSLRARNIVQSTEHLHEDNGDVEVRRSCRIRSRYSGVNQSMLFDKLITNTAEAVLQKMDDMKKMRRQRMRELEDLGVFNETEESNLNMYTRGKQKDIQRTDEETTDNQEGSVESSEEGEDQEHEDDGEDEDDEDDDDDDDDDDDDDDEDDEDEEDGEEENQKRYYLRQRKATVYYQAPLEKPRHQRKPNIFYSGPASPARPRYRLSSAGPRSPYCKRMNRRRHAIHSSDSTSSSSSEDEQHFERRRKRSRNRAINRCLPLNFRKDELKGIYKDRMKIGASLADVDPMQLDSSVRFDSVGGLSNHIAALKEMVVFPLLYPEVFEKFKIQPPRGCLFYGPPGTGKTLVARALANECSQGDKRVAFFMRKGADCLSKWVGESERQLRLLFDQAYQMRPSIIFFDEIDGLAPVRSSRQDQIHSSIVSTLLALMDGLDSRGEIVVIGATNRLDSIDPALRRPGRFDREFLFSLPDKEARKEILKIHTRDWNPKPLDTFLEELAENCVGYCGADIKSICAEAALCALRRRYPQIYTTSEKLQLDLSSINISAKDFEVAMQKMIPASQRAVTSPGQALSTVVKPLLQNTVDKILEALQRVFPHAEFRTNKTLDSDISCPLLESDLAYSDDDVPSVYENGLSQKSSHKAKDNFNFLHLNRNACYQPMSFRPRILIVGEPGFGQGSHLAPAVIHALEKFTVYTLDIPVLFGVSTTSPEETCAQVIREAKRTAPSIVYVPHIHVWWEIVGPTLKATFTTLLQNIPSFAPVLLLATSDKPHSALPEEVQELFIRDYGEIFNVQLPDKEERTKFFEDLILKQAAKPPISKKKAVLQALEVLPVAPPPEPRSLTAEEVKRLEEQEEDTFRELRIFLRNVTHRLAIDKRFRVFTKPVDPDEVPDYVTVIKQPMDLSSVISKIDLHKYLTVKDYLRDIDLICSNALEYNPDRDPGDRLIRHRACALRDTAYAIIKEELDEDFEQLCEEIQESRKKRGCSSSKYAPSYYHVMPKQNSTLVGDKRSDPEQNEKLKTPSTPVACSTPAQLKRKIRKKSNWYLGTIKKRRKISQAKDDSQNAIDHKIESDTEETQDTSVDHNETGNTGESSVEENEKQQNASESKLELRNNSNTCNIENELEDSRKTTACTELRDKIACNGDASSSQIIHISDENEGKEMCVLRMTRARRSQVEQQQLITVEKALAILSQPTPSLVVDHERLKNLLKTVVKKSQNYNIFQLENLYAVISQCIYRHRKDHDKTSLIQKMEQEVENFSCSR
Method in brief: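 Bromodomain proteins in 10 mmol HEPES pH 7.5, 500 mmol NaCl at 75 μg/mL final; compound at 50 µmol final; SYPRO Orange probe at 1:1000. Four replicates per protein mixture. Melt curve read on a real-time PCR instrument, heating 25 °C to 99 °C at 1 °C/min under continuous fluorescence reading; binding taken as the rise in protein melting temperature.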

[4] = Stability in human liver microsomes assessed as clearance at 1 uM pre-incubated for 5 mins followed by NADPH addition and measured after 5 to 30 mins post NADPH addition by LC/MS/MS method; format: ADME; conditions: read-out: CLH
Method in brief: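 Human liver microsomes (0.5 mg/mL) preincubated with 1 µM compound for 5 min at 37 °C in 0.1 M phosphate pH 7.4 with 1 mmol EDTA and 5 mmol MgCl2. Started with 1 mmol NADPH; sampled at 0, 5, 10 and 30 min. Quenched with equal volume of cold acetonitrile, vortexed, and centrifuged at 10,000 × g.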

CYP3A4 [5] = target: T2, CYP3A4 (Homo sapiens, UniProt P08684); test: Inhibition of CYP3A4 in human liver microsomes at 10 uM using midazolam substrate preincubated for 5 mins before NADPH addition and measured after 20 mins post NADPH addition; format: ADME; conditions: probe midazolam
Method in brief: (§1)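 Human liver microsomes 0.2 mg/mL, 1 mmol NADPH, 100 mmol phosphate pH 7.4, probe cocktail (10 μM midazolam, 100 μM testosterone, 10 μM dextromethorphan, 20 μM diclofenac, 100 μM phenacetin, 100 μM mephenytoin), test compound 10 μM or PBS; organic solvent <1%. 5 min preincubation at 37 °C, NADPH-generating system start, 20 min reaction; inhibition from metabolite formation relative to PBS.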

CYP3A4 [6] = target: T2, CYP3A4; test: Inhibition of CYP3A4 in human liver microsomes at 10 uM preincubated for 5 mins before NADPH addition and measured after 20 mins post NADPH addition; format: ADME
CYP2D6 = CYP2D6 (Homo sapiens, UniProt P10635); test: Inhibition of CYP2D6 in human liver microsomes at 10 uM using dextromethorphan substrate preincubated for 5 mins before NADPH addition and measured after 20 mins post NADPH addition; format: ADME; conditions: liver microsomes, probe dextromethorphan; method in brief: as §1
CYP2C9 = CYP2C9 (Homo sapiens, UniProt P11712); test: Inhibition of CYP2C9 in human liver microsomes at 10 uM using diclofenac substrate preincubated for 5 mins before NADPH addition and measured after 20 mins post NADPH addition; format: ADME; conditions: liver microsomes, probe diclofenac; method in brief: as §1
CYP1A2 = target: T3, CYP1A2 (Homo sapiens, UniProt P05177); test: Inhibition of CYP1A2 in human liver microsomes at 10 uM using phenacetin substrate preincubated for 5 mins before NADPH addition and measured after 20 mins post NADPH addition; format: ADME; conditions: probe phenacetin; method in brief: as §1
T3 sequence (P05177 whole entry): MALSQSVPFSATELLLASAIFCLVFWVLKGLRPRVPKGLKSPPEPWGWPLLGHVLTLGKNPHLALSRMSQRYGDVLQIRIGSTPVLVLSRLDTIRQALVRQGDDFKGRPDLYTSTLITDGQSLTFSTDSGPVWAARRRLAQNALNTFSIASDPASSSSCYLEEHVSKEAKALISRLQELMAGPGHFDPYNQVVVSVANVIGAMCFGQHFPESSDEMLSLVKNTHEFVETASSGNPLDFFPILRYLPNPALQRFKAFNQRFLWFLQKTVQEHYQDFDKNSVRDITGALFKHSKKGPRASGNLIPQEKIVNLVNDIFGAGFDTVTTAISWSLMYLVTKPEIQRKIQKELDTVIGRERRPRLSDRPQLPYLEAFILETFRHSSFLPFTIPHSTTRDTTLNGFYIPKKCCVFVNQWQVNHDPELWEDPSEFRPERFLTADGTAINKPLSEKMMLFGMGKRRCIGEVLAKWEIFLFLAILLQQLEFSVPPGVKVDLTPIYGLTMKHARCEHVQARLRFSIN

CYP2C19 = CYP2C19 (Homo sapiens, UniProt P33261); test: Inhibition of CYP2C19 in human liver microsomes at 10 uM using mephenytoin substrate preincubated for 5 mins before NADPH addition and measured after 20 mins post NADPH addition; format: ADME; conditions: probe mephenytoin; method in brief: as §1
Cytochrome P450 2C9 = Cytochrome P450 2C9 (Homo sapiens, UniProt P11712); test: Time dependent inhibition of CYP2C9 in human liver microsomes at 10 uM using diclofenac substrate preincubated for 5 mins before NADPH addition and measured after 20 mins post NADPH addition; format: ADME
Cytochrome P450 2C19 = Cytochrome P450 2C19 (Homo sapiens, UniProt P33261); test: Time dependent inhibition of CYP2C19 in human liver microsomes at 10 uM using mephenytoin substrate preincubated for 5 mins before NADPH addition and measured after 20 mins post NADPH addition; format: ADME
Cytochrome P450 2C19, sequence (P33261 whole entry): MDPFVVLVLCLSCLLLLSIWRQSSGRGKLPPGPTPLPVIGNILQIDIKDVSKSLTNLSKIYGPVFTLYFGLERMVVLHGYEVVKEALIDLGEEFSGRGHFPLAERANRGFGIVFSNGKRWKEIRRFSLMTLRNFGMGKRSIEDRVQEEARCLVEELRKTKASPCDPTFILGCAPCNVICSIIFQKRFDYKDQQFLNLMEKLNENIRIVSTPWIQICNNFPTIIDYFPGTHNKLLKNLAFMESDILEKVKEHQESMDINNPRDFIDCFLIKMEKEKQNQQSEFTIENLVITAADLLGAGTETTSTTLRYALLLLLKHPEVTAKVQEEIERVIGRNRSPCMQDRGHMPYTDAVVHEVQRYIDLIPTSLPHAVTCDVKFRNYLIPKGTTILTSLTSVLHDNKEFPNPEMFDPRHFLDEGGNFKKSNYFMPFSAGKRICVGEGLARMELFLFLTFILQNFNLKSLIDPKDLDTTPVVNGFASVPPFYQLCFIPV

T2 sequence (P08684 whole entry): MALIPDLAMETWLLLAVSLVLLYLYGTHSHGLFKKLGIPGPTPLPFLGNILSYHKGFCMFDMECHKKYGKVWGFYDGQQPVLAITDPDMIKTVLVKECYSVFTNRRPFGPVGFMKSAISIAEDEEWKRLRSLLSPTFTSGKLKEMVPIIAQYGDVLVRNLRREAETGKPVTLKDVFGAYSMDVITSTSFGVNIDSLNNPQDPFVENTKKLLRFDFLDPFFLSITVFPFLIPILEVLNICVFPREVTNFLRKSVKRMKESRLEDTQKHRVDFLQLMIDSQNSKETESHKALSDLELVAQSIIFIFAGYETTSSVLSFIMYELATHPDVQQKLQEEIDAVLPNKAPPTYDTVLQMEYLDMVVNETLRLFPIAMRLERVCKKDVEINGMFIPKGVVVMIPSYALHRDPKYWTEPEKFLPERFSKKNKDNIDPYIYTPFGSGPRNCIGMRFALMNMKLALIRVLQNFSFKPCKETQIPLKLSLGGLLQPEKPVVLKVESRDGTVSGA
CYP2D6, sequence (P10635 whole entry): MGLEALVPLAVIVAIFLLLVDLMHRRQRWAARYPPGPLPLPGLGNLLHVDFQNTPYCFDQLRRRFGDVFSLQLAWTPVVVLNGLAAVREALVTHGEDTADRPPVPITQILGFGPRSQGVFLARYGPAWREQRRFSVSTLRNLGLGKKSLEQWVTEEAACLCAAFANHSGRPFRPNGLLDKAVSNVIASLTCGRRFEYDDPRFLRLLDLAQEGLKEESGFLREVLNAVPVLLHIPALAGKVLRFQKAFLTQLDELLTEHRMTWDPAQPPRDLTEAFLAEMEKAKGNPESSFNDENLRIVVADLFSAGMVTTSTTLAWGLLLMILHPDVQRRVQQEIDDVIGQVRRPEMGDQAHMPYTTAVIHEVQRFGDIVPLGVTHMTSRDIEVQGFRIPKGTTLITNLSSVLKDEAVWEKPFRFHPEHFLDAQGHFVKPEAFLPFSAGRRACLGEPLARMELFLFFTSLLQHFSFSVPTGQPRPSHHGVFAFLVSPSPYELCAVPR
Cytochrome P450 2C9, sequence (P11712 whole entry): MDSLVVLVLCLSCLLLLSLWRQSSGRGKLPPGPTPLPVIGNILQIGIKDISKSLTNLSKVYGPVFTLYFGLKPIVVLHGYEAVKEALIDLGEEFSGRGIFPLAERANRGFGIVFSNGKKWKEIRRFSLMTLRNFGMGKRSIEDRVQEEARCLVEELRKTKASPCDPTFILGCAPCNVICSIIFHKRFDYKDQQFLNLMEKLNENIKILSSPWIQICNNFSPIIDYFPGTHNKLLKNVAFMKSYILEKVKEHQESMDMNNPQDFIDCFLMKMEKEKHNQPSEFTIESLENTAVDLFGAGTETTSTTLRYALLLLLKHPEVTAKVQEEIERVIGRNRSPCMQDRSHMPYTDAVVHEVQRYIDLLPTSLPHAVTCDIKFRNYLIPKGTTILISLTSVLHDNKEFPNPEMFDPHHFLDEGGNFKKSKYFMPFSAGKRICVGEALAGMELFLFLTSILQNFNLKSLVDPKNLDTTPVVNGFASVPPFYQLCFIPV
CYP2C9, sequence (P11712 whole entry): as above
CYP2C19, sequence (P33261 whole entry): as the sequence (P33261 whole entry) above

| Compound | IC50 [1] | IC50 (HT-29) | IC50 [2] | IC50 (MV4-11) | further results |
| --- | --- | --- | --- | --- | --- |
| O=c1[nH]c(-c2ccc(Cl)c(S(=O)(=O)NC3CCCC3)c2)cs1 | 0.25 µM | 23.7 µM | 3.37 µM | 0.341 µM | – |
| Nc1ccc(NS(=O)(=O)c2cccc(-c3csc(=O)[nH]3)c2)cc1 | 8.33 µM | – | – | – | – |
| O=c1[nH]c(-c2ccc(F)c(S(=O)(=O)NC3CCCC3)c2)cs1 | 0.5 µM | 35.2 µM | – | – | – |
| O=c1[nH]c(-c2cccc(S(=O)(=O)NC3CC3)c2)cs1 | 2.26 µM | – | – | – | – |
| O=c1[nH]c(-c2cccc(S(=O)(=O)Nc3ccon3)c2)cs1 | 7.34 µM | – | – | – | – |
| CCCC(=O)Nc1cc(-c2csc(=O)[nH]2)cc(S(=O)(=O)NC2CCCC2)c1 | 0.17 µM | 13.9 µM | 2.53 µM | 0.791 µM | – |
| Cc1c(NC(=O)C2CC2)cc(-c2csc(=O)[nH]2)cc1S(=O)(=O)NC1CCCC1 | 0.22 µM | 28.5 µM | 1.76 µM | 0.45 µM | – |
| O=c1[nH]c(-c2cccc(S(=O)(=O)NC3CCOC3)c2)cs1 (stereo not drawn) | 5.82 µM | – | – | – | – |
| Nc1cc(-c2csc(=O)[nH]2)cc(S(=O)(=O)NC2CCCC2)c1 | 0.46 µM | 6.15 µM | 3.58 µM | 0.689 µM | – |
| O=c1[nH]c(-c2cccc(S(=O)(=O)NCCc3cccs3)c2)cs1 | > 10 µM | – | – | – | – |
| O=C(Nc1ccc(-c2csc(=O)[nH]2)cc1S(=O)(=O)NC1CCCC1)C1CC1 | 0.8 µM | 13 µM | – | – | – |
| Cc1sc2c(c1C)C(c1ccc(Cl)cc1)=N[C@@H](CC(=O)OC(C)(C)C)c1nnc(C)n1-2 | – | 0.104 µM | 0.109 µM | 0.023 µM | ΔTm [3]: 1.04 °C; microsomal CLint at 1 µM [4]: 78 µL/min/mg; inhibition at 20 min, 10 µM (CYP3A4 [5]): 30%; inhibition at 20 min, 10 µM (CYP3A4 [6]): 28%; inhibition at 20 min, 10 µM (CYP2D6): 2%; inhibition at 20 min, 10 µM (CYP2C9): 18%; inhibition at 20 min, 10 µM (CYP1A2): 2%; inhibition at 20 min, 10 µM (CYP2C19): 18%; TDI (Cytochrome P450 2C9): Active; TDI (Cytochrome P450 2C19): Active |
